{"source": "paper PMC3262993", "about": "(Chemmedchem, 2009)", "key": {"[1]": {"system": "tactile allodynia in a paclitaxel-induced neuropathic pain model", "assay": "Tactile allodynia in paclitaxel-induced neuropathic pain model", "assay_type": "in vivo, rat", "conditions": "paclitaxel-treated rats; for Effect on mechanical (tactile) allodynia: intraperitoneal administration", "in_short": "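Adult male Sprague Dawley rats (120–150 g) were housed three per cage on a 12 h light/dark cycle. Paclitaxel was given at 1.0 mg kg−1 i.p. daily for 4 days (cumulative 4 mg kg−1), with vehicle 10 % Cremophor EL in saline at 1 mL kg−1. Hind-paw mechanical withdrawal was tested daily from day 0 after ≥30 min acclimation on wire mesh. Test compound was given i.p.; n = 5–6 per group.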"}, "[2]": {"target": "recombinant human CB1 (hCB1) (Homo sapiens, UniProt P21554)", "sequence (P21554 whole entry)": "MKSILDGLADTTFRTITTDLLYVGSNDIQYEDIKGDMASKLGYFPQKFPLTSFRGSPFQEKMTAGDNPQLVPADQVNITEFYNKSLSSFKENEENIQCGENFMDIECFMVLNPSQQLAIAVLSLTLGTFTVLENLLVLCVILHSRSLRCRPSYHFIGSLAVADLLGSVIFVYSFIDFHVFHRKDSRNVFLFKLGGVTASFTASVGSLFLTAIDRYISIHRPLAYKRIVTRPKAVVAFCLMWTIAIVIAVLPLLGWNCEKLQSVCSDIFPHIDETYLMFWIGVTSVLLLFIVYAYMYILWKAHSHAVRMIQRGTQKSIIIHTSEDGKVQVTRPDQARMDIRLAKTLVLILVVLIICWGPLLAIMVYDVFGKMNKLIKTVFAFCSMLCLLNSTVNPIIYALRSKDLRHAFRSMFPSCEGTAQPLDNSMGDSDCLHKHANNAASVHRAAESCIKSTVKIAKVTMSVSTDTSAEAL", "assay": "γ-[35S]GTP functional assay, hCB1", "assay_type": "biochemical"}, "[3]": {"target": "recombinant human CB2 (hCB2) (Homo sapiens, UniProt P34972)", "sequence (P34972 whole entry)": "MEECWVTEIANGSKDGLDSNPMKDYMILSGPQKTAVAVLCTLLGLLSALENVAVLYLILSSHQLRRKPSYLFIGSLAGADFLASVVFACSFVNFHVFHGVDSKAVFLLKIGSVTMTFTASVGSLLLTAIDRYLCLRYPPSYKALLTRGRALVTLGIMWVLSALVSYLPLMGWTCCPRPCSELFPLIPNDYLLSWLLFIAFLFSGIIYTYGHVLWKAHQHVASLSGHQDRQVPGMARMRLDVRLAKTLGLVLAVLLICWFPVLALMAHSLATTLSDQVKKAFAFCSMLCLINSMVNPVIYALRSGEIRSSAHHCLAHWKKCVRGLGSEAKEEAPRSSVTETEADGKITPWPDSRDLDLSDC", "assay": "γ-[35S]GTP functional assay, hCB2", "assay_type": "biochemical", "conditions": "for γ-[35S]GTP hCB2 Emax: percentage relative to the efficacy of compound 7"}, "hCB1": {"target": "hCB1 (Homo sapiens, UniProt P21554)", "sequence (P21554 whole entry)": "as the sequence (P21554 whole entry) above", "assay": "Radioligand competitive binding assay, hCB1"}, "hCB2": {"target": "hCB2 (Homo sapiens, UniProt P34972)", "sequence (P34972 whole entry)": "as the sequence (P34972 whole entry) above", "assay": "Radioligand competitive binding assay"}, "[4]": {"conditions": "PBS, pH 7.4, at 2.0 × 10^-4 M"}, "plasma protein": {"system": "plasma protein", "conditions": "1.0E-05 M"}, "K+ channel hERG": {"target": "K+ channel hERG (Homo sapiens, UniProt Q12809)", "sequence (Q12809 whole entry)": "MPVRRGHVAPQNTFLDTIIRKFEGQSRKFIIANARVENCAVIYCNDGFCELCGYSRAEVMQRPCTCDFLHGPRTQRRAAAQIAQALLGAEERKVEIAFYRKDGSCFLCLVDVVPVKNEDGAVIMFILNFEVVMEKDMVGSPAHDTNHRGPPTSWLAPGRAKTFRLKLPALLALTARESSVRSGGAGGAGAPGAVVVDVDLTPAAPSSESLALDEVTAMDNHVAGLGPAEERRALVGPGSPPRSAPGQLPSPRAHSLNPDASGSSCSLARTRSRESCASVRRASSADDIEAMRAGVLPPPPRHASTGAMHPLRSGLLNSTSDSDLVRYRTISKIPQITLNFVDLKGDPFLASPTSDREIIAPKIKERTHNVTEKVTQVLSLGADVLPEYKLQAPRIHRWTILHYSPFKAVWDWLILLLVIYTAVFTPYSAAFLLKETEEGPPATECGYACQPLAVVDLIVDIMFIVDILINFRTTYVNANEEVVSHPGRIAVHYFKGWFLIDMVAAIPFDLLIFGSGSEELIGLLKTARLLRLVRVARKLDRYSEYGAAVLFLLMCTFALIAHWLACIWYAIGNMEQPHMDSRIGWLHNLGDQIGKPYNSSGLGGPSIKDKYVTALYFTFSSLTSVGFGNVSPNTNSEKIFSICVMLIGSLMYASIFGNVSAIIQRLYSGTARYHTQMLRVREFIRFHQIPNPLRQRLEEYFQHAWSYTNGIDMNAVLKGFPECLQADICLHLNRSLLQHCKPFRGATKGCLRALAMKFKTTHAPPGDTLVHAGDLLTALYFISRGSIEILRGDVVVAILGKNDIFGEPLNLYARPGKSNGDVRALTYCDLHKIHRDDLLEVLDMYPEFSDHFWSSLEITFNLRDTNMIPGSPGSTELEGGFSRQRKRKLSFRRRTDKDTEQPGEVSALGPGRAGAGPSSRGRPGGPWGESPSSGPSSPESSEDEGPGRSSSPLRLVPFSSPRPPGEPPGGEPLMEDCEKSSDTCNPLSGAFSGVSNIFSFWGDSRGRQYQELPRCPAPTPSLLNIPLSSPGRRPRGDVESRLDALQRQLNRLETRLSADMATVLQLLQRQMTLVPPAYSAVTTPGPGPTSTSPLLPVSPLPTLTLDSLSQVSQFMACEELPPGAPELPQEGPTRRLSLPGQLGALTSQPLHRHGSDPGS"}, "[5]": {"system": "neuropathic pain in spinal nerve ligation and paclitaxel-induced neuropathy models", "conditions": "cited from earlier work"}, "[6]": {"conditions": "read-out: Ki hCB2, CHO-K1 membranes, 1 nM [3H]7, mean ± SEM"}}, "note": "Read-outs that look alike come from different tables or passages of the source.", "data": [{"smiles": "CN1CCCCC1Cn1cc(C(=O)c2cc([N+](=O)[O-])ccc2I)c2ccccc21", "note": "(stereo not shown) [Compound 1, AM1241, reference compound]", "values": [{"measurement": "Effects on tactile allodynia versus vehicle", "setting": "[1]; i.p., 1, 3 and 5 mg kg^-1", "value": "not significantly different from the effects induced by the vehicle"}, {"measurement": "Effect on mechanical (tactile) allodynia", "setting": "[1]", "value": "did not affect the paw withdrawal threshold"}]}, {"smiles": "CC1(Cc2ccccc2)COc2ccc(C(=O)NC3CCCCC3)cc21", "note": "(stereo not shown) [Compound 14, 3-Benzyl-3-methyl-2,3-dihydrobenzofuran-5-carboxylic acid cyclohexylamide]", "values": [{"measurement": "EC50", "setting": "[2]", "value": "> 10000", "unit": "nM"}]}, {"smiles": "CC1(Cc2ccccc2)COc2cc(C(=O)NC3CCCCC3)ccc21", "note": "(stereo not shown) [Compound 17, 3-Benzyl-3-methyl-2,3-dihydrobenzofuran-6-carboxylic acid cyclohexylamide]", "values": [{"measurement": "EC50", "setting": "[2]", "value": "> 10000", "unit": "nM"}]}, {"smiles": "CC1(Cc2ccccc2)COc2cc(C(=O)N3CCCCC3)ccc21", "note": "(stereo not shown) [Compound 18, 3-Benzyl-3-methyl-2,3-dihydrobenzofuran-6-carboxylic acid piperidine amide]", "values": [{"measurement": "γ-[35S]GTP hCB2 Emax", "setting": "[3]", "value": 88.3, "unit": "%"}, {"measurement": "Ki", "setting": "hCB1; read-out: Ki hCB1, mean ± SEM", "value": "> 10000", "unit": "nM"}, {"measurement": "Ki", "setting": "hCB2; [6]", "value": "422 ± 123", "unit": "nM"}, {"measurement": "Aqueous solubility", "setting": "[4]", "value": "31.8 ± 1.8", "unit": "μm μM"}, {"measurement": "Protein bound (human)", "setting": "plasma protein", "value": "82.8 ± 11.1", "unit": "%"}, {"measurement": "Protein recovery (human)", "setting": "plasma protein", "value": "95.6 ± 13.6", "unit": "%"}, {"measurement": "Intestinal permeability, assessment", "setting": "TC7", "value": "compatible with oral administration with no efflux"}, {"measurement": "A–B permeability (% recovery)", "setting": "TC7; TC7, pH 6.5/7.4", "value": "63.5 ± 6.5", "unit": "%"}, {"measurement": "B–A permeability (% recovery)", "setting": "TC7; TC7, pH 6.5/7.4", "value": "85.5 ± 0.5", "unit": "%"}, {"measurement": "A–B permeability", "setting": "TC7; TC7, pH 6.5/7.4, 1.0E-05 M", "value": "52.2 ± 1.7 10^−6 cm s^−1"}, {"measurement": "B–A permeability", "setting": "TC7; TC7, pH 6.5/7.4, 1.0E-05 M", "value": "16.2 ± 0.2 10^−6 cm s^−1"}, {"measurement": "Genetic toxicity (Ames test)", "setting": "strain TA98; up to 10 μM", "value": "No genetic toxicity"}, {"measurement": "Ames test (strain TA98 +S9)", "setting": "strain TA98; with S9", "value": "<0"}, {"measurement": "Ames test (strain TA98)", "setting": "strain TA98; without S9", "value": "<0"}, {"measurement": "Cardiac toxicity", "setting": "K+ channel hERG", "value": "did not show any cardiac toxicity"}, {"measurement": "K+ channel hERG automated patch-clamp (cardiac toxicity)", "setting": "K+ channel hERG; at 1 μM", "value": "inactive at 1 μm"}, {"measurement": "Effect on locomotor behavior", "setting": "[5]; rats", "value": "without affecting locomotor behavior"}, {"measurement": "Effect on neuropathic pain", "setting": "[5]; spinal nerve ligation and paclitaxel-induced neuropathy models in rats", "value": "reversed neuropathic pain"}]}, {"smiles": "CCC/C=C/CC1(C)COc2cc(C(=O)N3CCCCC3)ccc21", "note": "(stereo not shown) [Compound 19]", "values": [{"measurement": "γ-[35S]GTP hCB1 Emax", "setting": "[2]; percentage relative to the efficacy of compound 7", "value": 60, "unit": "%"}, {"measurement": "γ-[35S]GTP hCB2 Emax", "setting": "[3]", "value": 97.1, "unit": "%"}, {"measurement": "Ki", "setting": "hCB2; [6]", "value": "83.6 ± 23.8", "unit": "nM"}, {"measurement": "%MPE for reversing mechanical allodynia versus vehicle", "setting": "[1]; i.p., 15 mg kg^-1", "value": "significantly different (P <0.05) from that of the vehicle"}, {"measurement": "Effect on mechanical (tactile) allodynia", "setting": "[1]", "value": "suppressed mechanical allodynia"}]}, {"smiles": "CCC/C=C/CC1(C)COc2cc(C(=O)NC3CCCCC3)ccc21", "note": "(stereo not shown) [Compound 20, 3-((E)-Hex-2-enyl)-3-methyl-2,3-dihydrobenzofuran-6-carboxylic acid cyclohexylamide]", "values": [{"measurement": "EC50", "setting": "[2]", "value": "> 10000", "unit": "nM"}, {"measurement": "EC50", "setting": "[3]", "value": "839 ± 5.5", "unit": "nM"}, {"measurement": "Ki", "setting": "hCB1", "value": "> 1000", "unit": "nM"}, {"measurement": "Ki", "setting": "hCB2", "value": "> 1000", "unit": "nM"}]}, {"smiles": "CC1(Cc2ccccc2)COc2cc(C(=O)N3CCOCC3)ccc21", "note": "(stereo not shown) [Compound 22, (3-Benzyl-3-methyl-2,3-dihydrobenzofuran-6-yl)morpholinomethanone]", "values": [{"measurement": "EC50", "setting": "[2]", "value": "> 10000", "unit": "nM"}, {"measurement": "EC50", "setting": "[3]", "value": "5583 ± 4.4", "unit": "nM"}]}, {"smiles": "CN(C(=O)c1ccc2c(c1)OCC2(C)Cc1ccccc1)C(C)(C)C", "note": "(stereo not shown) [Compound 23, 3-Benzyl-N-tert-butyl-N,3-dimethyl-2,3-dihydrobenzofuran-6-carboxamide]", "values": [{"measurement": "EC50", "setting": "[2]", "value": "2580 ± 1.5", "unit": "nM"}, {"measurement": "EC50", "setting": "[3]", "value": "95.3 ± 1.8", "unit": "nM"}]}, {"smiles": "CC1(Cc2ccccc2)COc2cc(C(=O)NCC3CCOCC3)ccc21", "note": "(stereo not shown) [Compound 24, 3-Benzyl-3-methyl-2,3-dihydrobenzofuran-6-carboxylic acid (tetrahydropyran-4-ylmethyl)amide]", "values": [{"measurement": "EC50", "setting": "[2]", "value": "> 10000", "unit": "nM"}, {"measurement": "EC50", "setting": "[3]", "value": "659 ± 1.4", "unit": "nM"}]}, {"smiles": "CC1(Cc2cccc3ccccc23)COc2cc(C(=O)NC3CCCCC3)ccc21", "note": "(stereo not shown) [Compound 27, 3-Methyl-3-naphthalen-1-ylmethyl-2,3-dihydrobenzofuran-6-carboxylic acid cyclohexylamide]", "values": [{"measurement": "EC50", "setting": "[2]", "value": "> 10000", "unit": "nM"}, {"measurement": "EC50", "setting": "[3]", "value": "> 10000", "unit": "nM"}]}, {"smiles": "CC1(Cc2cccc3ccccc23)COc2cc(C(=O)N3CCCCC3)ccc21", "note": "(stereo not shown) [Compound 28, (3-Methyl-3-naphthalen-1-ylmethyl-2,3-dihydrobenzofuran-6-yl)-piperidin-1-ylmethanone]", "values": [{"measurement": "EC50", "setting": "[2]", "value": "> 10000", "unit": "nM"}, {"measurement": "EC50", "setting": "[3]", "value": "> 10000", "unit": "nM"}]}, {"smiles": "CC1(Cc2ccc3ccccc3c2)COc2cc(C(=O)N3CCCCC3)ccc21", "note": "(stereo not shown) [Compound 29, (3-Methyl-3-naphthalen-2-ylmethyl-2,3-dihydrobenzofuran-6-yl)-piperidin-1-ylmethanone]", "values": [{"measurement": "EC50", "setting": "[2]", "value": "> 10000", "unit": "nM"}, {"measurement": "EC50", "setting": "[3]", "value": "875 ± 1.4", "unit": "nM"}, {"measurement": "Ki", "setting": "hCB1", "value": "430 ± 39", "unit": "nM"}, {"measurement": "Ki", "setting": "hCB2", "value": "490 ± 45", "unit": "nM"}]}, {"smiles": "CC1(Cc2ccc(Cl)cc2)COc2cc(C(=O)N3CCCCC3)ccc21", "note": "(stereo not shown) [Compound 30, [3-(4-Chlorobenzyl)-3-methyl-2,3-dihydrobenzofuran-6-yl]piperidin-1-ylmethanone]", "values": [{"measurement": "EC50", "setting": "[2]", "value": "1363 ± 1.4", "unit": "nM"}, {"measurement": "Emax", "setting": "[2]; read-out: γ-[35S]GTP hCB1 Emax", "value": 86.9, "unit": "%"}, {"measurement": "EC50", "setting": "[3]", "value": "56.2 ± 1.2", "unit": "nM"}, {"measurement": "Ki", "setting": "hCB2", "value": "123 ± 16.5", "unit": "nM"}]}, {"smiles": "COc1ccc(CC2(C)COc3cc(C(=O)N4CCCCC4)ccc32)cc1", "note": "(stereo not shown) [Compound 31, [3-[(4-Methoxyphenyl)methyl]-3-methyl-2,3-dihydrobenzofuran-6-yl]-(1-piperidyl)methanone]", "values": [{"measurement": "EC50", "setting": "[2]", "value": "> 10000", "unit": "nM"}, {"measurement": "EC50", "setting": "[3]", "value": 235, "unit": "nM"}]}, {"smiles": "CC1(Cc2ccncc2)COc2cc(C(=O)N3CCCCC3)ccc21", "note": "(stereo not shown) [Compound 32, [3-Methyl-3-(4-pyridylmethyl)-2,3-dihydrobenzofuran-6-yl]-(1-piperidyl)methanone]", "values": [{"measurement": "EC50", "setting": "[2]", "value": "> 10000", "unit": "nM"}, {"measurement": "EC50", "setting": "[3]", "value": 2800, "unit": "nM"}]}, {"smiles": "C[C@@]1(Cc2ccccc2)COc2cc(C(=O)N3CCCCC3)ccc21", "note": "[Compound 33, (S)-3-Benzyl-3-methyl-2,3-dihydrobenzofuran-6-carboxylic acid piperidine amide]", "values": [{"measurement": "γ-[35S]GTP hCB2 Emax", "setting": "[3]", "value": 86, "unit": "%"}]}, {"smiles": "C[C@]1(Cc2ccccc2)COc2cc(C(=O)N3CCCCC3)ccc21", "note": "[Compound 34, (R)-3-benzyl-3-methyl-2,3-dihydrobenzofuran-6-carboxylic acid piperidine amide]", "values": [{"measurement": "γ-[35S]GTP hCB2 Emax", "setting": "[3]", "value": 43.3, "unit": "%"}]}]}
